In ChEMBL document CHEMBL4219167, “Disulfiram-based disulfides as narrow-spectrum antibacterial agents” (Bioorg Med Chem Lett, 2018):
In brackets after ≈: the same amount, converted by molar mass.

Legend:
[1] = system: Burkholderia multivorans; test: Antibacterial activity against Burkholderia multivorans CF2 after 20 hrs by broth microdilution assay; format: functional; details: CF2, 20 h
How it was run: (§1)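 Medium is tryptic soy broth, 37°C. Overnight culture is adjusted to 0.5 McFarland, diluted 1:100 and exposed to serial dilutions (test agents from 1 mM or 1 mg/mL DMSO stocks; control antibiotics in water). Incubation lasts 20 h. MIC is the lowest concentration with no visible growth.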

[2] = system: Bacillus anthracis; test: Antibacterial activity against Bacillus anthracis Weybridge after 20 hrs by broth microdilution assay; format: functional
[3] = system: Streptococcus agalactiae; test: Antibacterial activity against Streptococcus agalactiae SGBS005 after 20 hrs by broth microdilution assay; format: functional; details: SGBS005, 20 h
[4] = system: Enterococcus faecium; test: Antibacterial activity against vancomycin-resistant Enterococcus faecium ATCC 700221 after 20 hrs by broth microdilution assay; format: functional; details: ATCC 700221, 20 h
How it was run: (§2)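 Brain heart infusion broth at 37°C; E. faecium under 5% CO2. Cells at 0.5 McFarland are diluted 1:100 and exposed to serial dilutions (DMSO stocks 1 mM or 1 mg/mL; controls in water).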

[5] = system: Listeria monocytogenes; test: Antibacterial activity against Listeria monocytogenes Gibson after 20 hrs by broth microdilution assay; format: functional; how it was run: as §2
[6] = system: Escherichia coli; test: Antibacterial activity against Escherichia coli DC10B after 20 hrs by broth microdilution assay; format: functional; how it was run: as §1
[7] = system: Staphylococcus aureus; test: Antibacterial activity against vancomycin-intermediate resistant Staphylococcus aureus AR-217 after 20 hrs by broth microdilution assay; format: functional; details: AR-217, 20 h
[8] = system: Salmonella typhi; test: Antibacterial activity against Salmonella typhi Ty2 after 20 hrs by Todd Hewitt broth broth microdilution method; format: functional, Salmonella enterica subsp. enterica serovar Typhi str. Ty2; details: Salmonella enterica
[9] = system: Yersinia enterocolitica; test: Antibacterial activity against Yersinia enterocolitica WA-314 after 20 hrs by broth microdilution assay; format: functional; details: WA-314, 20 h
How it was run: (§3)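 Yersinia cultured in tryptic soy broth at 28°C. A 0.5 McFarland suspension diluted 1:100 receives serial dilutions of agents from 1 mM or 1 mg/mL DMSO stocks; control antibiotics are in water.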

[10] = system: Staphylococcus aureus; test: Synergistic antibacterial activity against vancomycin-resistant Staphylococcus aureus HIP14300 assessed as vancomycin MIC after 20 hrs by checkerboard microdilution assay; format: functional; details: HIP14300, 20 h
[11] = system: Acinetobacter baumannii; test: Antibacterial activity against Acinetobacter baumannii AB5075 after 20 hrs by broth microdilution assay; format: functional; details: AB5075, 20 h
[12] = system: Staphylococcus aureus; test: Synergistic antibacterial activity against vancomycin-resistant Staphylococcus aureus HIP14300 assessed as fractional inhibitory concentration in presence of vancomycin after 20 hrs by checkerboard microdilution assay; format: functional
[13] = system: Yersinia pestis; test: Antibacterial activity against Yersinia pestis Kuma D7 after 20 hrs by broth microdilution assay; format: functional; details: Kuma D7, 20 h
[14] = rat, microsomes
[15] = system: Staphylococcus aureus; test: Synergistic antibacterial activity against vancomycin-resistant Staphylococcus aureus HIP14300 after 20 hrs in presence of vancomycin by checkerboard microdilution assay; format: functional; details: HIP14300, 20 h
[16] = system: Staphylococcus aureus; test: Antibacterial activity against methicillin-resistant Staphylococcus aureus COL after 20 hrs by broth microdilution assay; format: functional
[17] = system: Brucella neotomae; test: Antibacterial activity against Brucella neotomae 5K33 after 20 hrs by broth microdilution assay; format: functional; details: 5K33, 20 h
[18] = system: Burkholderia cepacia; test: Antibacterial activity against Burkholderia cepacia UCB 717 after 20 hrs by broth microdilution assay; format: functional; details: UCB 717, 20 h; how it was run: as §1
[19] = system: Staphylococcus aureus; test: Synergistic antibacterial activity against methicillin-resistant Staphylococcus aureus COL in presence of vancomycin after 20 hrs by checkerboard microdilution assay; format: functional
[20] = system: Staphylococcus epidermidis; test: Synergistic antibacterial activity against vancomycin-intermediate resistant Staphylococcus epidermidis NRS53 after 20 hrs in presence of vancomycin by checkerboard microdilution assay; format: functional; details: NRS53, 20 h
[21] = system: Staphylococcus aureus; test: Synergistic antibacterial activity against vancomycin-intermediate resistant Staphylococcus aureus AR-217 after 20 hrs in presence of vancomycin by checkerboard microdilution assay; format: functional; details: AR-217, 20 h
[22] = Selectivity index, ratio of IC50 for cytotoxicity against human HepG2 cells to MIC for antibacterial activity against vancomycin-resistant Staphylococcus aureus HIP14300; format: toxicity, cell-based; details: read-out: Selectivity Index
[23] = system: HepG2; test: Cytotoxicity against human HepG2 cells assessed as reduction in cell viability after 72 hrs by MTT assay; format: cell-based; details: HepG2, 72 h
[24] = system: Proteus mirabilis; test: Antibacterial activity against Proteus mirabilis HM-752 after 20 hrs by broth microdilution assay; format: functional; details: HM-752, 20 h; how it was run: as §1
[25] = system: Yersinia pseudotuberculosis; test: Antibacterial activity against Yersinia pseudotuberculosis P61 after 20 hrs by broth microdilution assay; format: functional; details: P61, 20 h; how it was run: as §3
[26] = system: Yersinia pestis; test: Antibacterial activity against Yersinia pestis Kim D2 after 20 hrs by broth microdilution assay; format: functional; details: Kim D2, 20 h
[27] = system: Staphylococcus epidermidis; test: Synergistic antibacterial activity against vancomycin-intermediate resistant Staphylococcus epidermidis NRS53 assessed as fractional inhibitory concentration in presence of vancomycin after 20 hrs by checkerboard microdilution assay; format: functional
[28] = system: Shigella dysenteriae; test: Antibacterial activity against Shigella dysenteriae Newcastle 1934 after 20 hrs by broth microdilution assay; format: functional; details: Newcastle 1934, 20 h; how it was run: as §1
[29] = system: Staphylococcus aureus; test: Antibacterial activity against vancomycin-resistant Staphylococcus aureus HIP14300 after 20 hrs by broth microdilution assay; format: functional; details: HIP14300, 20 h
[30] = rat, microsomes, 1 h
[31] = system: Citrobacter freundii; test: Antibacterial activity against Citrobacter freundii 4_7_47CFAA after 20 hrs by broth microdilution assay; format: functional
How it was run: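 Brucella broth, 37°C, 5% CO2. Inoculum is 0.5 McFarland diluted 1:100, with serial drug dilutions from DMSO stocks (1 mM or 1 mg/mL) and control antibiotics in water.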

[32] = system: Vibrio cholerae; test: Antibacterial activity against Vibrio cholerae TS D4 after 20 hrs by Todd Hewitt broth broth microdilution method; format: functional; details: TS D4, 20 h
[33] = system: Bacillus anthracis; test: Antibacterial activity against Bacillus anthracis Ames 35 after 20 hrs by broth microdilution assay; format: functional; details: Ames 35, 20 h
[34] = system: Staphylococcus epidermidis; test: Synergistic antibacterial activity against vancomycin-intermediate resistant Staphylococcus epidermidis NRS53 assessed as vancomycin MIC after 20 hrs by checkerboard microdilution assay; format: functional; details: NRS53, 20 h
[35] = system: Staphylococcus epidermidis; test: Antibacterial activity against vancomycin-intermediate resistant Staphylococcus epidermidis NRS6 after 20 hrs by broth microdilution assay; format: functional; details: NRS6, 20 h
[36] = Selectivity index, ratio of IC50 for cytotoxicity against human HepG2 cells to MIC for antibacterial activity against methicillin-resistant Staphylococcus aureus COL; format: toxicity, cell-based; details: read-out: Selectivity Index
[37] = system: Bacillus anthracis; test: Antibacterial activity against Bacillus anthracis Sterne 34F2 after 20 hrs by broth microdilution assay; format: functional; details: Sterne 34F2, 20 h
[38] = Selectivity index, ratio of IC50 for cytotoxicity against human HepG2 cells to MIC for antibacterial activity against vancomycin-intermediate resistant Staphylococcus aureus; format: toxicity, cell-based; details: read-out: Selectivity Index
[39] = system: Staphylococcus aureus; test: Synergistic antibacterial activity against methicillin-resistant Staphylococcus aureus COL assessed as fractional inhibitory concentration in presence of vancomycin after 20 hrs by checkerboard microdilution assay; format: functional
[40] = system: Staphylococcus epidermidis; test: Antibacterial activity against vancomycin-intermediate resistant Staphylococcus epidermidis NRS53 after 20 hrs by broth microdilution assay; format: functional; details: NRS53, 20 h
[41] = system: Klebsiella pneumoniae; test: Antibacterial activity against Klebsiella pneumoniae 700603 after 20 hrs by broth microdilution assay; format: functional; details: Klebsiella pneumoniae, 700603, 20 h; how it was run: as §1
[42] = system: Staphylococcus aureus; test: Synergistic antibacterial activity against vancomycin-intermediate resistant Staphylococcus aureus AR-217 assessed as fractional inhibitory concentration in presence of vancomycin after 20 hrs by checkerboard microdilution assay; format: functional
[43] = system: Pseudomonas aeruginosa; test: Antibacterial activity against Pseudomonas aeruginosa ATCC 15442 after 20 hrs by broth microdilution assay; format: functional; details: ATCC 15442, 20 h; how it was run: as §1
[44] = system: Staphylococcus aureus; test: Synergistic antibacterial activity against methicillin-resistant Staphylococcus aureus COL assessed as vancomycin MIC after 20 hrs by checkerboard microdilution assay; format: functional
[45] = system: Micrococcus luteus; test: Antibacterial activity against Micrococcus luteus SK58 after 20 hrs by broth microdilution assay; format: functional; details: SK58, 20 h
[46] = system: Streptococcus pyogenes; test: Antibacterial activity against Streptococcus pyogenes H293 after 20 hrs by broth microdilution assay; format: functional; details: H293, 20 h
[47] = system: Bacillus cereus; test: Antibacterial activity against Bacillus cereus Gibson 971 after 20 hrs by broth microdilution assay; format: functional; details: Gibson 971, 20 h
[48] = system: Streptococcus pneumoniae; test: Antibacterial activity against Streptococcus pneumoniae TCH8431 after 20 hrs by broth microdilution assay; format: functional; details: TCH8431, 20 h
[49] = system: Rhodococcus erythropolis; test: Antibacterial activity against Rhodococcus erythropolis SK121 after 20 hrs by broth microdilution assay; format: functional; details: SK121, 20 h
How it was run: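 R. erythropolis grown in brain heart infusion broth at 30°C. A 0.5 McFarland suspension diluted 1:100 is treated with serial dilutions from 1 mM or 1 mg/mL DMSO stocks; control antibiotics are in water.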

[50] = system: Bacillus anthracis; test: Antibacterial activity against Bacillus anthracis UM23-1 after 20 hrs by broth microdilution assay; format: functional; details: UM23-1, 20 h
[51] = system: Francisella tularensis; test: Antibacterial activity against Francisella tularensis Utah 112 after 20 hrs by broth microdilution assay; format: functional; details: Utah 112, 20 h
[52] = system: Corynebacterium striatum; test: Antibacterial activity against Corynebacterium striatum FS-1 after 20 hrs by broth microdilution assay; format: functional; details: FS-1, 20 h

CCCCCCCCSSC(=S)N(CC)CC
MIC [1]: > 32 µM | MIC [2]: 2 µM (≈ 0.587 µg/mL) | MIC [3]: 32 µM (≈ 9.39 µg/mL) | MIC [4]: 8 µM (≈ 2.35 µg/mL) | MIC [5]: 4 µM (≈ 1.17 µg/mL) | MIC [6]: > 32 µM | MIC [7]: 4 µM (≈ 1.17 µg/mL) | MIC [8]: > 32 µM | MIC [9]: > 32 µM | MIC [10]: 1 µg/mL | MIC [11]: > 32 µM | FIC [12]: 0.5 | MIC [13]: 32 µM (≈ 9.39 µg/mL) | beta t1/2 [14]: 1.02 h | MIC [15]: 1 µg/mL | MIC [16]: 4 µM (≈ 1.17 µg/mL) | MIC [17]: > 32 µM | MIC [18]: > 32 µM | MIC [19]: 0.25 µg/mL | MIC [20]: 1 µg/mL | MIC [21]: 0.25 µg/mL | selectivity ratio [22]: > 13 | IC50 [23]: 50 µM | MIC [24]: > 32 µM | MIC [25]: > 32 µM | MIC [26]: 32 µM (≈ 9.39 µg/mL) | FIC [27]: 0.75 | MIC [28]: > 32 µM | MIC [29]: 4 µM (≈ 1.17 µg/mL) | CLH [30]: 22.6 µL/min/mg | MIC [31]: > 32 µM | MIC [32]: > 32 µM | MIC [33]: 4 µM (≈ 1.17 µg/mL) | MIC [34]: 2 µg/mL | MIC [35]: 4 µM (≈ 1.17 µg/mL) | selectivity ratio [36]: > 13 | MIC [37]: 2 µM (≈ 0.587 µg/mL) | selectivity ratio [38]: > 13 | FIC [39]: 0.75 | MIC [40]: 2 µg/mL (≈ 6.81 µM) | MIC [41]: > 32 µM | FIC [42]: 0.56 | MIC [43]: > 32 µM | MIC [44]: 1 µg/mL | MIC [45]: 16 µM (≈ 4.7 µg/mL)

CCCSSC(=S)N(CC)CC
MIC [1]: 32 µM (≈ 7.15 µg/mL) | MIC [2]: 4 µM (≈ 0.894 µg/mL) | MIC [3]: > 32 µM | MIC [4]: > 32 µM | MIC [5]: 16 µM (≈ 3.57 µg/mL) | MIC [6]: > 32 µM | MIC [7]: 8 µM (≈ 1.79 µg/mL) | MIC [8]: > 32 µM | MIC [9]: > 32 µM | MIC [46]: 32 µM (≈ 7.15 µg/mL) | MIC [11]: > 32 µM | MIC [13]: 32 µM (≈ 7.15 µg/mL) | MIC [16]: 16 µM (≈ 3.57 µg/mL) | MIC [17]: > 32 µM | MIC [47]: 1 µM (≈ 0.223 µg/mL) | MIC [18]: > 32 µM | IC50 [23]: 51 µM | MIC [24]: > 32 µM | MIC [25]: > 32 µM | MIC [26]: 16 µM (≈ 3.57 µg/mL) | MIC [28]: > 32 µM | MIC [29]: 16 µM (≈ 3.57 µg/mL) | MIC [31]: > 32 µM | MIC [32]: 32 µM (≈ 7.15 µg/mL) | MIC [33]: 4 µM (≈ 0.894 µg/mL) | MIC [48]: > 32 µM | MIC [49]: 16 µM (≈ 3.57 µg/mL) | MIC [50]: 4 µM (≈ 0.894 µg/mL) | MIC [35]: 32 µM (≈ 7.15 µg/mL) | MIC [37]: 4 µM (≈ 0.894 µg/mL) | MIC [51]: 32 µM (≈ 7.15 µg/mL) | MIC [41]: > 32 µM | MIC [43]: > 32 µM | MIC [52]: > 32 µM | MIC [45]: 16 µM (≈ 3.57 µg/mL)
